Hits are enriched below; roughly 3.7% of the tested compounds scored in any of these assays.
KCNQ1 inh: human KCNQ1 channel inhibition. P51787. CHO-K1 KCNQ1, FluxOR thallium flux fluorescence; hits give high values. B-score at 10 µM. actives 1.3% (n = 310,000);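 active = compounds whose thallium flux B-score, printed positive for inhibition, exceeds three library SD while starting fluorescence stays within three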;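 note: channel opened by potassium depolarization with thallium stimulus after 20 min compound exposure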
KCNK9 inh: blocks the human KCNK9 two-pore domain potassium channel. Q9NPC2. HEK293 KCNK9, FluxOR thallium flux fluorescence; hits give low values. B-score at 10 µM. actives 1.2% (n = 310,000). AID 488922;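 active = ratio B-score over 3 SD below the library mean, with starting fluorescence within 5 SD of its mean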;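 note: negative B-score means less thallium flux so channel inhibition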
hERG protect: shields human hERG channel from block by proarrhythmic agents | actives 0.51% (n = 310,000) | AID 1511 | activation (rescue from dofetilide block), less the hit threshold, % at 10 µM | CHO-hERG, FluxOR thallium flux, dofetilide IC70 present | Q12809;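 active = activation above the mean of controls blocked by dofetilide plus 5 SD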;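 note: thallium influx through hERG after potassium depolarization seen as dye fluorescence rise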
KCNQ1 act: potentiators or activators of human KCNQ1 potassium channel; CHO-K1 KCNQ1, thallium flux FluxOR fluorescence; hits give high values; B-score at 10 µM; actives 0.35% (n = 310,000); AID 2648;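 active = fluorescence ratio B-score, a plate-corrected score, at least three library SD, with initial intensity B-score within 5 SD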
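Schedule – 37 °C overnight plating, 90-min dark dye load, 20-min compound pretreatment · System – stable KCNQ1 CHO-K1 line · Probe or stimulus – thallium- and potassium-containing depolarizing buffer · Measured by – kinetic FluxOR fluorescence, 10 s baseline plus 110 s post-stimulus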
Kir21 block: Kir2.1 (mouse) channel inhibition | HEK293-Kir2.1, FluxOR thallium flux fluorescence; hits give low values | AID 1672 | P35561 | B-score at 10 µM | actives 0.85% (n = 310,000);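 active = fluorescence ratio B-score at or below minus 3 SD of library scores, with starting-brightness B-score within 2 SD, cut at about -4.2 in these data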;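 note: channel flux triggered by added potassium and thallium sulfate stimulus; B-score of peak minus minimum fluorescence over baseline after thallium stimulus; more negative B-score means stronger Kir2.1 block with less thallium influx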
Target sequence (P35561 whole entry, looked up): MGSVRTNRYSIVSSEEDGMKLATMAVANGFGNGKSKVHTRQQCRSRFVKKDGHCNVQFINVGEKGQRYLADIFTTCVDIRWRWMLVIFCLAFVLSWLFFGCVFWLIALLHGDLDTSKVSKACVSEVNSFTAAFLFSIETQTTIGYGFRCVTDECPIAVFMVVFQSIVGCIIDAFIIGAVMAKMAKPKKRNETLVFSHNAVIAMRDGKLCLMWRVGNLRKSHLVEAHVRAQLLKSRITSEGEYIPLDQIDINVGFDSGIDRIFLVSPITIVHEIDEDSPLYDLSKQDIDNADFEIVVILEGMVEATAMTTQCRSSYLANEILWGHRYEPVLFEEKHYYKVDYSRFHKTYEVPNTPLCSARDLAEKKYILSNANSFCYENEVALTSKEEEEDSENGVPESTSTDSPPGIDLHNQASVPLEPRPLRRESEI
KCNK3 inh: human KCNK3 channel inhibition, primary screen. O14649. CHO-KCNK3 thallium flux, FluxOR fluorescence; hits give low values. B-score at 10 µM. actives 0.84% (n = 340,000). AID 602410;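 active = B-score under library mean minus 4 SD, starting fluorescence ratio at most library mean plus 5 SD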;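 note: more negative B-score means stronger inhibition of thallium flux through KCNK3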
KCNK9 block conf: confirmation of human KCNK9 potassium channel inhibitors | AID 492992 | inhibition, % at 10 µM | HEK293 KCNK9 cells, FluxOR thallium flux fluorescence | shares compounds with KCNK9 inh | actives 43% (n = 4,900);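 active = thallium signal inhibited by more than 5 SD of the compound-free buffer control wells, on both duplicate plates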
Kir2-1 spec: tests whether KCNK9 modulators also affect mouse Kir2.1; shares compounds with KCNK9 inh; Kir2.1 cells, FluxOR thallium flux fluorescence; inhibition, % at 10 µM; actives 4% (n = 4,900); AID 492993;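 active = thallium signal drop more than 5 SD beyond the mean of the no-compound control wells, seen in both duplicate plates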;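 note: signal is fluorescence rise after thallium addition divided by baseline fluorescence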
HEK293 Tl ctr: second check of KCNK9 modulator effects in non-induced HEK293 cells | actives 40% (n = 4,900) | inhibition, % at 10 µM | AID 492997 | FluxOR thallium flux | shares compounds with KCNK9 inh;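 active = thallium signal drop beyond 5 SD of the untreated control mean, on both duplicate plates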
A number is an active result; n = inactive; x = no result given.

SMILES	KCNQ1 inh	KCNK9 inh	hERG protect	KCNQ1 act	Kir21 block	KCNK3 inh	KCNK9 block conf	Kir2-1 spec	HEK293 Tl ctr
CSc1ccccc1OCc1cc(C(=O)N(C)Cc2ccc(C)o2)no1	n	n	n	n	n	n	n	n	n
CCC(C)n1c(SCc2ccc([N+](=O)[O-])cc2)nc2ccsc2c1=O (stereo not drawn)	n	-13	n	n	n	n	69%	n	44%
Cn1cc(SCC(=O)N2CCCc3ccccc32)c2ccccc21	n	n	n	n	-6.8	n	n	38%	n
CN(Cc1ccccc1)C(=O)COc1ccc(Br)cc1Cl	n	-12	n	n	n	n	37%	n	30%
Cc1cc(S(=O)(=O)N2CCN(Cc3ccccc3)CC2)c(C)s1	n	n	n	n	n	n	n	n	n
CCOC(=O)C(Oc1ccc2c(-c3ccc(OC)cc3)cc(=O)oc2c1C)c1ccccc1 (stereo not drawn)	n	-11	n	n	n	n	49.5%	n	31.5%
CCOC(=O)Cc1csc(SCC(=O)Nc2cccc(Cl)c2)n1	n	n	n	n	n	n	x	x	x
S=C(N/N=C/c1ccc2c(c1)OCO2)NC1CC2CCC1C2 (stereo not drawn)	n	n	n	n	n	n	x	x	x
CCOC(=O)C1(CC2CC2)CCN(Cc2cn(C)c3ccccc23)CC1	n	n	n	n	n	n	n	n	n
COc1ccc(-c2csc3nc(-c4ccccc4OC)oc(=O)c23)cc1	n	-11	n	n	n	n	72%	n	n
CC(C)(C)C1CCc2c(sc3c2C(=O)NC(c2ccco2)N3)C1 (stereo not drawn)	n	n	n	n	n	n	n	n	n
COC(=O)[C@]1(CC(C)C)N[C@H](c2ccc(-c3cccc(Cl)c3)cc2)[C@@H]2C(=O)N(C)C(=O)[C@@H]21	n	-10	n	n	n	n	54%	n	40%
C=CCc1ccc(OCCOc2cccc3ccc(C)nc23)c(OC)c1	n	n	n	n	n	n	n	n	n
Cn1cc(SCC(=O)N2CCOCC2)c2ccccc21	n	n	n	n	n	n	x	x	x
CC(C)c1cc(CN2CCN(CCC#N)CC2)cc(C(C)C)c1O	n	n	n	n	n	n	n	n	n
CCOC(=O)c1sc(NC(=O)CCN2CC(C)OC(C)C2)c(C(=O)OCC)c1C (stereo not drawn)	n	n	n	n	n	x	x	x	x
C=C(C)C1CCC(C)=C1COC(=O)Nc1ccccc1 (stereo not drawn)	n	n	n	n	n	n	n	n	n
CCn1cc(CNC(=O)c2cc(-c3cc(OC)ccc3OC)nc3ccccc23)c(C)n1	n	n	n	n	n	n	x	x	x
O=C(/C=C/c1cccc(F)c1)OCC(=O)N1CCc2ccccc21	x	x	x	x	x	n	x	x	x
CCOC(=O)c1cc(-c2ccccc2)sc1NC(=O)C(C)OC(=O)c1cccnc1OCC (stereo not drawn)	n	n	n	n	n	n	x	x	x
O=C(CNC(=O)c1ccccc1F)NCc1ccccn1	x	x	x	x	x	n	x	x	x
O=S(=O)(c1ccc(Cl)s1)N1CCN(Cc2ccccc2)CC1	n	n	n	n	n	n	n	n	n
Cc1ccc(C(=O)Nc2ccccc2-c2ccccc2)cc1S(=O)(=O)Nc1cccc(C)c1C	6	-9.4	n	n	n	-11	40%	n	42%
CC(C)(C)c1cc(CN2CCN(CCO)CC2)cc(C(C)(C)C)c1O	n	n	n	n	n	n	x	x	x
CCCn1nnnc1NCc1ccccc1C	n	n	n	n	n	n	x	x	x
SMILES	KCNQ1 inh	KCNK9 inh	hERG protect	KCNQ1 act	Kir21 block	KCNK3 inh	KCNK9 block conf	Kir2-1 spec	HEK293 Tl ctr
Cc1cccc(OCCC(=O)NNC(=O)c2ccoc2C)c1	x	x	x	x	x	n	x	x	x
Cc1nc(NC(=O)c2ccccc2)sc1-c1csc(Nc2cccc(F)c2)n1	n	n	n	n	n	x	x	x	x
CCOC(=O)C1CC2=C(CCCC2=O)N(Cc2ccccc2)C1=O (stereo not drawn)	x	x	x	x	x	n	x	x	x
CCc1ccc(CN(C)C(=O)CCc2nc3ccccc3n(-c3ccc(OC)cc3)c2=O)cc1	n	n	n	n	n	n	n	n	25%
Cn1cc(CN2CCCC(C(=O)c3cc(F)ccc3F)C2)c2ccccc21 (stereo not drawn)	n	n	n	n	n	n	n	n	n
Cn1cc(/C=N/n2cnc3sc4c(c3c2=O)CCCC4)c2ccccc21	n	n	n	n	n	n	n	n	n
CC1CN(C=O)CC(C)N1CCN1C(C)CN(C=O)CC1C (stereo not drawn)	x	x	x	x	x	n	x	x	x
Cc1sc(NC(=O)c2ccco2)c(CN2CCN(c3ccccn3)CC2)c1C	n	-12.4	n	n	n	-9.78	48.5%	n	29.5%
Cc1ccc(C)c(N2CCN(C3CCCCC3NS(=O)(=O)c3ccccc3)CC2)c1 (stereo not drawn)	8	-16.4	n	n	n	-12.1	52.0%	n	31.0%
CCCN(CCC)S(=O)(=O)c1ccc(C(=O)N2CCCc3ccccc32)cc1	n	n	n	n	n	n	n	n	n
Cc1cc(C)nc(SCc2csc(-c3ccccc3)n2)n1	n	-11.4	n	n	n	n	53.0%	n	35.0%
CN1CCN(C2=C(NS(=O)(=O)c3cccs3)C(=O)c3ccccc3C2=O)CC1	n	n	n	n	n	n	x	x	x
Oc1oc(-c2ccccc2)nc1C=Nc1cccc2ccccc12	n	-9.9	n	n	n	n	n	n	45%
Cc1ccc(CN2CCSc3ccc(C(=O)NC4CCN(Cc5ccccc5)CC4)cc32)cc1	7	n	n	n	n	n	n	n	n
Cc1nc2c(=O)[nH]c(=S)[nH]c2[nH]c1=O	x	x	x	x	x	n	x	x	x
COC(=O)c1sc2nc(C)nc(SCC(=O)N3CCC(C(=O)O)CC3)c2c1C	n	n	n	n	n	n	x	x	x
O=S(=O)(c1ccc(Cl)s1)N1CCN(CCc2ccccc2)CC1	n	n	n	n	n	n	n	n	n
Cc1ccc(C(=O)N2CCN(S(=O)(=O)c3ccccc3[N+](=O)[O-])CC2)o1	n	n	n	n	n	n	x	x	x

Assay outcomes from PubChem BioAssay.
